# High-throughput results deposited in PubChem by Johns Hopkins Ion Channel Center.
# Hits are enriched below; roughly 3.7% of the tested compounds scored in any of these assays.
# KCNQ1 act: potentiators or activators of KCNQ1 channel, primary screen, cell-based, thallium flux, high-throughput; Potassium voltage-gated channel subfamily KQT member 1 (Homo sapiens), P51787; CHO-K1 KCNQ1, thallium flux FluxOR fluorescence; hits give high values; B-score at 10 µM; 0.35% of 310,000 active; AID 2648, 2010;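 active = fluorescence ratio B-score, a plate-corrected score, at least three library SD, with initial intensity B-score within 5 SD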
#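 Assay system: CHO-K1 cells stably expressing KCNQ1; Medium: assay buffer with matched DMSO; Also added: K+/Tl+ depolarizing stimulus; Dosing: single dose; Timing: dye 90 min, compound 20 min, room temperature; Measured by: kinetic FluxOR thallium fluorescence, 10-s 1-Hz baseline, 110-s post-stimulus read; Read-out: peak-minus-minimum fluorescence over initial fluorescence, negative-control normalized, B-scored.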
# KCNK9 block: KCNK9 potassium channel inhibitors, primary screen, HEK293 cells, thallium flux | Potassium channel subfamily K member 9 (Homo sapiens), Q9NPC2 | FluxOR thallium flux fluorescence; hits give low values | B-score at 10 µM | 1.2% of 310,000 active | AID 488922, 2010;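 active = ratio B-score over 3 SD below the library mean, with starting fluorescence within 5 SD of its mean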;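 note: negative B-score means less thallium flux so channel inhibition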
# KCNK3 block: human KCNK3 channel inhibitors, primary screen, CHO cells, FluxOR thallium flux, B-score; Potassium channel subfamily K member 3 (Homo sapiens), O14649; FluxOR fluorescence; hits give low values; B-score at 10 µM; 0.84% of 340,000 active;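 active = B-score under library mean minus 4 SD, starting fluorescence ratio at most library mean plus 5 SD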;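 note: more negative B-score means stronger inhibition of thallium flux through KCNK3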
# hERG protect: hERG rescue from dofetilide block, primary screen, cell-based, CHO-hERG, FluxOR thallium flux, dofetilide IC70; Voltage-gated inwardly rectifying potassium channel KCNH2 (Homo sapiens), Q12809; dofetilide IC70 present; activation (rescue from dofetilide block), less the hit threshold, % at 10 µM; 0.51% of 310,000 active;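 active = activation above the mean of controls blocked by dofetilide plus 5 SD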;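 note: thallium influx through hERG after potassium depolarization seen as dye fluorescence rise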
# Kir21 block: inhibitors of mouse Kir2.1 inward-rectifier potassium channel | Inward rectifier potassium channel 2 (Mus musculus), P35561 | HEK293-Kir2.1, FluxOR thallium flux fluorescence; hits give low values | B-score at 10 µM | 0.85% of 310,000 active | AID 1672, 2009;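 active = fluorescence ratio B-score at or below minus 3 SD of library scores, with starting-brightness B-score within 2 SD, cut at about -4.2 in these data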;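 note: channel flux triggered by added potassium and thallium sulfate stimulus; B-score of peak minus minimum fluorescence over baseline after thallium stimulus; more negative B-score means stronger Kir2.1 block with less thallium influx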
# Target sequence (P35561 whole entry, looked up): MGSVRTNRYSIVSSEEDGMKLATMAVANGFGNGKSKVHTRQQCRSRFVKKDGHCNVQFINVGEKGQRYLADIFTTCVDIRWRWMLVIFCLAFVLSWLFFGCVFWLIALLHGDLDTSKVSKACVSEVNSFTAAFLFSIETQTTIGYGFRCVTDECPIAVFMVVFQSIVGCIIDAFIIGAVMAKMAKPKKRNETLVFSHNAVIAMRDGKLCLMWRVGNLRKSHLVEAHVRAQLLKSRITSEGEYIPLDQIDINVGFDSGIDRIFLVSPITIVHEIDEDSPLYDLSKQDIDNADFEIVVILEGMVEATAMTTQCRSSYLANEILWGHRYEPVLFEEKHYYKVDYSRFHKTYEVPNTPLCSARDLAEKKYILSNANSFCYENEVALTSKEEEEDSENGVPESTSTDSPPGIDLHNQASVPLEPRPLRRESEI
# KCNQ1 inh: inhibitors of human KCNQ1 channel, primary screen, cell-based, thallium flux, high-throughput | Potassium voltage-gated channel subfamily KQT member 1 (Homo sapiens), P51787 | CHO-K1 KCNQ1, FluxOR thallium flux fluorescence; hits give high values | B-score at 10 µM | 1.3% of 310,000 active | AID 2642, 2010;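 active = compounds whose thallium flux B-score, printed positive for inhibition, exceeds three library SD while starting fluorescence stays within three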;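 note: channel opened by potassium depolarization with thallium stimulus after 20 min compound exposure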
# KCNK9 block conf: KCNK9 potassium channel inhibitors, confirmation, HEK293 cells, thallium flux, duplicate; shares compounds with KCNK9 block; FluxOR thallium flux fluorescence; inhibition, % at 10 µM; 43% of 4,900 active;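 active = thallium signal inhibited by more than 5 SD of the compound-free buffer control wells, on both duplicate plates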;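 note: 0% = assay buffer control wells without compound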
# Kir21 sel: mouse Kir2.1 channel inhibition, confirmation, selectivity assay for KCNK9 modulator project, cell-based, HEK293, thallium flux. 4% of 4,900 active. shares compounds with KCNK9 block. inhibition, % at 10 µM. Kir2.1 cells, FluxOR thallium flux fluorescence;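 active = thallium signal drop more than 5 SD beyond the mean of the no-compound control wells, seen in both duplicate plates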;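 note: signal is fluorescence rise after thallium addition divided by baseline fluorescence; plate controls were assay buffer only for no effect and full block by chlorpromazine control for full effect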
# KCNK9 uninduced: thallium flux in non-induced HEK293 cells, confirmation, counter-screen for KCNK9 inhibitor project, cell-based, second counter screen, non-induced KCNK9-HEK293; shares compounds with KCNK9 block; FluxOR thallium flux; inhibition, % at 10 µM; 40% of 4,900 active; AID 492997, 2010;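 active = thallium signal drop beyond 5 SD of the untreated control mean, on both duplicate plates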;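 note: plate controls were buffer only IC0 wells for no effect and SID17386958 at its maximal inhibitory level for full effect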
# Starred values were filed as active, the others as inactive; i = inactive; nt = no result given.
SMILES,KCNQ1 act,KCNK9 block,KCNK3 block,hERG protect,Kir21 block,KCNQ1 inh,KCNK9 block conf,Kir21 sel,KCNK9 uninduced
CC/C(C)=N\Nc1nc(-c2cc3cc(OC)ccc3oc2=O)cs1,i,i,i,-8.7,0.51,i,i,i,i
CC(=O)N(C)C1=C(O)c2ccccc2C(=O)C1=O,i,i,i,-8.5,0.7,i,nt,nt,nt
CCOC(=O)c1ccc(S(=O)(=O)N2CCN(Cc3cc4c(cc3O)OCO4)CC2)cc1,nt,nt,i,nt,nt,nt,nt,nt,nt
Cc1cc(C)n(-c2nnc(C)n2/N=C/c2ccccc2F)n1,i,i,i,-6.0,-0.62,i,nt,nt,nt
Cc1ccc(SCC(=O)O/N=C(\N)c2cccc([N+](=O)[O-])c2)cc1,i,i,i,-8.2,0.04,i,i,i,27.5%*
COc1ccc(C(=O)N/N=C/c2sc(N3CCOCC3)nc2-c2ccccc2)cc1OC,i,i,i,-41.2,2.22,i,nt,nt,nt
CCN(CC)c1ccc(NC(=O)c2ccco2)cc1,i,i,i,-10.1,0,i,nt,nt,nt
C[C@@H](Oc1ccccc1)c1nnn(Cc2ccccc2)c1-c1c([C@@H](C)Oc2ccccc2)nnn1Cc1ccccc1,i,-11.7*,nt,-7.6,0,i,i,i,35.5%*
CCCS(=O)(=O)N1CCC(C(=O)Oc2ccc(OC)cc2)CC1,i,i,i,-4.2,0.35,i,nt,nt,nt
C[C@@H](CSc1ccccc1)CN1CC[C@H](C(C)(C)C)CCC1=O,i,i,i,-10.4,-5.29*,i,i,i,i
Cc1cnc(C(=O)OCC(=O)NC(C)c2ccccc2)cn1 (stereo not given),nt,nt,i,nt,nt,nt,nt,nt,nt
Cc1ccc(S(=O)(=O)NC(C)C(c2cccs2)N2CCN(C)CC2)cc1 (stereo not given),i,i,i,-0.7,-1.32,i,nt,nt,nt
O=C(CN1CCN(c2cccc(Cl)c2)CC1)NC1CCCc2ccccc21 (stereo not given),i,i,i,-14.4,-1.77,i,i,i,i
CCC(C(=O)Nc1cccnc1Cl)c1ccccc1 (stereo not given),i,i,i,-2.1,-0.88,i,nt,nt,nt
CC(C)(C)C(Cn1ccnc1)NC(=O)c1ccc2nc(C3CC3)oc2c1 (stereo not given),i,i,i,-13.1,-1.01,i,nt,nt,nt
Cc1cccc2sc(N(CCN(C)C)C(=O)c3cc(Cl)sc3Cl)nc12,i,i,i,-10.4,0.04,i,i,i,i
Cn1ccnc1Sc1ccc(/C=N/NC(=O)c2ccccc2O)cc1[N+](=O)[O-],i,i,i,-4.8,-0.19,i,nt,nt,nt
O=C(CSc1nncs1)Nc1ccc(S(=O)(=O)N2CCCC2)cc1,i,i,i,-6.8,0.91,i,nt,nt,nt
COc1ccc(N2CCN(C(=O)C(Cc3ccccc3)NC(=O)c3ccccc3)CC2)cc1 (stereo not given),nt,nt,i,nt,nt,nt,nt,nt,nt
CCOc1cccc(CN2CCN(c3cccc(C(F)(F)F)c3)CC2)c1O,i,i,i,-17.5,-1.06,i,i,i,i
Cc1ccc(NCC(=O)N2CCN(S(=O)(=O)c3ccccc3)CC2)cc1F,nt,nt,i,nt,nt,nt,nt,nt,nt
CCn1c(CCCOc2ccc(Cl)cc2Cl)nnc1SCC(=O)Nc1cc(F)ccc1C,i,-9.71*,i,-6.0,0.03,i,57.5%*,i,30.5%*
CSc1ccc(CN(C)CC(=O)NC(=O)NC(C)(C)C)cc1,i,i,i,-9.5,-1.18,i,i,i,i
Fc1cccc(-c2cc3nc4c(c(NCc5ccco5)n3n2)CCCC4)c1,i,-10.1*,i,-14.1,0.4,i,37.0%*,i,31.5%*
COc1ccc(CC(=O)Nc2nc(-c3ccc(OC)c(OC)c3)cs2)cc1OC,i,i,i,-14.6,0.57,i,nt,nt,nt
SMILES,KCNQ1 act,KCNK9 block,KCNK3 block,hERG protect,Kir21 block,KCNQ1 inh,KCNK9 block conf,Kir21 sel,KCNK9 uninduced
O=C1c2ccccc2NC(c2ccc(Br)o2)N1O (stereo not given),nt,nt,i,nt,nt,nt,nt,nt,nt
O=C(O)c1ccccc1NS(=O)(=O)c1cccc(C(F)(F)F)c1,i,i,i,-8.3,0.15,i,nt,nt,nt
COC(=O)c1ccc(C)cc1,nt,nt,i,nt,nt,nt,nt,nt,nt
CCOC(=O)c1c(C)[nH]c(C(=O)COC(=O)C2(C)CC2(Cl)Cl)c1C (stereo not given),i,-17.4*,i,-6.9,-0.55,i,i,i,i
O=C(N/N=C/c1c[nH]c2ccccc12)c1cc(Cl)ccc1O,i,i,i,-13.9,0.1,i,nt,nt,nt
CCOc1ccc(N2CC(C(=O)Nc3ccc(S(=O)(=O)Nc4nccs4)cc3)CC2=O)cc1 (stereo not given),i,i,i,-7.3,-0.73,i,nt,nt,nt
O=C(Nc1nc(-c2ccccc2)cs1)c1ccco1,i,i,i,-11.8,-0.1,i,nt,nt,nt
CSc1ncccc1C(=O)N1CCCC(C(=O)c2ccc3ccccc3c2)C1 (stereo not given),i,i,i,-14.2,-0.03,i,i,i,i
O=C(NCC1CCCCC1)c1cc(Br)ccc1Cl,i,i,i,-2.4,0.52,i,nt,nt,nt
